Active and inactive are the calls of the source.
Key:
[1] = molecular target: T1, P2Y purinoceptor 14 (Mus musculus, UniProt Q9ESG6); assay: (§1) Displacement of fluorescent tracer 4-(4-(1-(4-(1-(6-(3-carboxylato-4-(3-iminio-3H-xanthen-9-yl)benzamido)hexyl)-4,5-dihydro-1H-pyrrol-3-yl)butyl)piperidin-1-ium-4-yl)phenyl)-7-(4-(trifluoromethyl)phenyl)-2-naphthoate from mouse P2Y14R stably expressed in human HEK293 cells by flow cytometry; assay type: cell-based
T1 sequence (Q9ESG6 whole entry): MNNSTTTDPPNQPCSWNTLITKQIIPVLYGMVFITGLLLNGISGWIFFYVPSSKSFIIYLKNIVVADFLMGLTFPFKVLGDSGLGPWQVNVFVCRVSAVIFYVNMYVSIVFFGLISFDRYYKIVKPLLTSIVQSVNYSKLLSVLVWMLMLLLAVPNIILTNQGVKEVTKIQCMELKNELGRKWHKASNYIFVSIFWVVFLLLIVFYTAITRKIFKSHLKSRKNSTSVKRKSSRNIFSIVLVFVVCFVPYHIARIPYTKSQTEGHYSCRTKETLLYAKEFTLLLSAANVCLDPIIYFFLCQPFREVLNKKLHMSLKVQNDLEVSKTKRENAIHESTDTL
Procedure, shortened: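 Whole-cell competitive binding: CHO cells expressing hP2Y14R (or HEK-293 cells expressing mP2Y14R) incubated with AlexaFluor488-labelled antagonist tracer at 20 nM. […] Ki derived by dividing IC50 by 1.72.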

[2] = Lipophilicity, log D of compound at pH 7.4 incubated for 20 hrs by HPLC analysis; assay type: physicochemical; conditions: buffer
[3] = Selectivity ratio, ratio of IC50 for displacement of fluorescent tracer 4-(4-(1-(4-(1-(6-(3-carboxylato-4-(3-iminio-3H-xanthen-9-yl)benzamido)hexyl)-4,5-dihydro-1H-pyrrol-3-yl)butyl)piperidin-1-ium-4-yl)phenyl)-7-(4-(trifluoromethyl)phenyl)-2-naphthoate from mouse P2Y14R stably expressed in human HEK293 cells to IC50 for displacement of fluorescent tracer 4-(4-(1-(4-(1-(6-(3-carboxylato-4-(3-iminio-3H-xanthen-9-yl)benzamido)hexyl)-4,5-dihydro-1H-pyrrol-3-yl)butyl)piperidin-1-ium-4-yl)phenyl)-7-(4-(trifluoromethyl)phenyl)-2-naphthoate from human P2Y14R stably expressed in CHO cells; assay type: cell-based
[4] = molecular target: T2, P2Y purinoceptor 14 (Homo sapiens, UniProt Q15391); assay: as §1, with “human” for “mouse”, “CHO” for “human HEK293”, “cells assessed as inhibition constant” for “cells”; assay type: cell-based
T2 sequence (Q15391 whole entry): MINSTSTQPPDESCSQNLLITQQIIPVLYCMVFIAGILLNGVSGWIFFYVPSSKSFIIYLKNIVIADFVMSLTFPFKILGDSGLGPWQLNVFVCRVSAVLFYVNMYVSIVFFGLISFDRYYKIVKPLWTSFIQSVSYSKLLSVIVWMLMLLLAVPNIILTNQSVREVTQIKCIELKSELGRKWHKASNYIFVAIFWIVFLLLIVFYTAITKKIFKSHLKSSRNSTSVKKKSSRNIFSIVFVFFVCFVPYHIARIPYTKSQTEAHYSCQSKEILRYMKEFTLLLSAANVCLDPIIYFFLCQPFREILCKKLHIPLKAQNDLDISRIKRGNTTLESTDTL
Procedure, shortened: (§2)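 Whole-cell competitive binding: CHO cells expressing hP2Y14R (or HEK-293 cells expressing mP2Y14R) incubated with AlexaFluor488-labelled antagonist tracer at 20 nM.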

[5] = test system: Mus musculus; assay: Antiallodynic activity in CCI surgery neuropathic pain Hsd:ICR mouse model assessed as reversal of mechano-allodynia by measuring paw withdrawal threshold at 10 micromol/kg,po and measured upto 6 hrs by von frey test; assay type: functional, organism-based; conditions: dose 10.0 µmol/kg
Procedure, shortened: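 CCI neuropathic pain in adult male CD-1 mice. Single oral gavage dose of 10 μmol/kg on day 7 post-surgery. Vehicle 5% DMSO + 10% (Kolliphor HS 15:DMSO 5:95) in 0.5% methylcellulose, 0.2 mL. Von Frey paw withdrawal threshold on both hindpaws. Mean ± SD; two-way ANOVA with Dunnett's test.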

[6] = test system: Mus musculus; assay: Antiallodynic activity in CCI surgery neuropathic pain Hsd:ICR mouse model assessed as reversal of mechano-allodynia by measuring paw withdrawal threshold at 10 micromol/kg,ip and measured upto 5 days by von frey test; assay type: functional, organism-based; conditions: dose 10.0 µmol/kg, time <= 5.0 day
Procedure, shortened: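 CCI neuropathic pain in adult male Hsd:ICR (CD-1) mice (20–30 g). Single i.p. injection on day 7 after sciatic nerve constriction, at peak pain. Vehicle 10% (Kolliphor HS 15:DMSO 5:95) in saline, 0.2 mL. Paw withdrawal threshold by von Frey filaments on ipsilateral and contralateral hindpaws. Mean ± SD; two-way ANOVA with Dunnett's test versus day 0 and day 7.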

[7] = test system: Mus musculus; assay: Anti-asthmatic activity against OVA/Aspergillus-sensitized protease-mediated C57BL/6J mouse model allergic asthma assessed as reduction in macrophages in BAL fluid at 10 mg/kg,ip followed by 0.5 hrs OVA challenge and measured after 48 hrs; assay type: functional, organism-based; conditions: time 48.5 hrs
[8] = test system: Mus musculus; assay: Anti-asthmatic activity against OVA/Aspergillus-sensitized protease-mediated C57BL/6J mouse model allergic asthma assessed as reduction in neutrophils in BAL fluid at 10 mg/kg,ip followed by 0.5 hrs OVA challenge and measured after 48 hrs; assay type: functional, organism-based; conditions: time 48.5 hrs
[9] = test system: Mus musculus; assay: Anti-asthmatic activity against OVA/Aspergillus-sensitized protease-mediated C57BL/6J mouse model allergic asthma assessed as reduction in lymphocytes in BAL fluid at 10 mg/kg,ip followed by 0.5 hrs OVA challenge and measured after 48 hrs; assay type: functional, organism-based; conditions: time 48.5 hrs
[10] = test system: Mus musculus; assay: Anti-asthmatic activity against OVA/Aspergillus-sensitized protease-mediated C57BL/6J mouse model allergic asthma assessed as reduction in airway eosinophilia in BAL fluid at 10 mg/kg,ip followed by 0.5 hrs OVA challenge and measured after 48 hrs; assay type: functional, organism-based; conditions: time 48.5 hrs
[11] = molecular target: T2, P2Y purinoceptor 14; assay: Displacement of fluorescent tracer 4-(4-(1-(4-(1-(6-(3-carboxylato-4-(3-iminio-3H-xanthen-9-yl)benzamido)hexyl)-4,5-dihydro-1H-pyrrol-3-yl)butyl)piperidin-1-ium-4-yl)phenyl)-7-(4-(trifluoromethyl)phenyl)-2-naphthoate from human P2Y14R stably expressed in CHO cells by flow cytometry; assay type: cell-based; procedure, shortened: as §2

SMILES | Ki [4] | IC50 [11] | logD at 20 h [2] | other results
O=C(O)c1cc(-c2ccc(C3=C[C@H]4CNC[C@@H]4C3)cc2)c2ccc(-c3ccc(C(F)(F)F)cc3)cc2c1 (racemic) | 0.00965 µM |  | 2.2 | IC50 [1]: 0.00557 µM; Ratio IC50 [3]: 0.336
O=C(O)c1cc(-c2ccc(C3(O)CC4(CNC4)C3)cc2)c2ccc(-c3ccc(C(F)(F)F)cc3)cc2c1 | 0.0121 µM |  | 0.81 | 
O=C(O)c1cc(-c2ccc(C3CC4(CNC4)C3)cc2)c2ccc(-c3ccc(C(F)(F)F)cc3)cc2c1 | 0.0271 µM |  | 1.9 | 
CCOC(=O)N1C[C@H]2C[C@@H](C1)[C@@]2(O)c1ccc(-c2cc(C(=O)OCC(=O)N(C)C)cc3cc(-c4ccc(C(F)(F)F)cc4)ccc23)cc1 |  |  |  | Activity [5]: Active; Activity [6]: Active; Activity [7]: inactive; Activity [8]: inactive; Activity [9]: inactive; Activity [10]: inactive
O=C(O)c1cc(-c2ccc(C3CCCNCCC3)cc2)c2ccc(-c3ccc(C(F)(F)F)cc3)cc2c1 | 0.0108 µM | 0.0185 µM | 2.5 | IC50 [1]: 0.0116 µM; Ratio IC50 [3]: 0.627
O=C(O)c1cc(-c2ccc(C3CCNC3)cc2)c2ccc(-c3ccc(C(F)(F)F)cc3)cc2c1 (racemic) |  |  | 1.6 | 
CCOC(=O)N1C[C@H]2C[C@@H](C1)[C@@]2(O)c1ccc(-c2cc(C(=O)O)cc3cc(-c4ccc(C(F)(F)F)cc4)ccc23)cc1 | 0.0474 µM | 0.0816 µM |  | 
CCOC(=O)N1C[C@H]2C[C@@H]1C[C@@H]2c1ccc(-c2cc(C(=O)OCC(=O)N(C)C)cc3cc(-c4ccc(C(F)(F)F)cc4)ccc23)cc1 |  |  |  | Activity [5]: Active; Activity [6]: Active
COC1(c2ccc(-c3cc(C(=O)O)cc4cc(-c5ccc(C(F)(F)F)cc5)ccc34)cc2)CC2(CNC2)C1 | 0.027 µM | 0.0465 µM | 1.8 | 

Further lines, with some results ahead:

Ki [4] | IC50 [11] | SMILES | logD at 20 h [2] | other results
1.03 µM |  | O=C(O)c1cc(-c2ccc(C3(O)CCCNCCC3)cc2)c2ccc(-c3ccc(C(F)(F)F)cc3)cc2c1 |  | 
0.0383 µM |  | O=C(O)c1cc(-c2ccc(C3CNC3)cc2)c2ccc(-c3ccc(C(F)(F)F)cc3)cc2c1 | 1.4 | 
2.8 µM | 4.81 µM | CN(C)C(=O)COC(=O)c1cc(-c2ccc([C@]3(O)[C@@H]4CNC[C@H]3C4)cc2)c2ccc(-c3ccc(C(F)(F)F)cc3)cc2c1 |  | 
0.0674 µM | 0.116 µM | NCCCCCCn1cc(CCCCN2CCC(c3ccc(-c4cc(C(=O)O)cc5cc(-c6ccc(C(F)(F)F)cc6)ccc45)cc3)CC2)nn1 |  | 
0.0186 µM |  | O=C(O)c1cc(-c2ccc(C3C[C@H]4CNC[C@@H]4C3)cc2)c2ccc(-c3ccc(C(F)(F)F)cc3)cc2c1 (racemic) | 2.4 | 
0.305 µM | 0.524 µM | O=C(O)c1cc(-c2ccc([C@@H]3[C@@H]4CNC[C@H]3C4)cc2)c2ccc(-c3ccc(C(F)(F)F)cc3)cc2c1 | 2.8 | 
0.247 µM | 0.424 µM | CC(C)(C)OC(=O)NCCCCCCn1cc(CCCCN2CCC(c3ccc(-c4cc(C(=O)O)cc5cc(-c6ccc(C(F)(F)F)cc6)ccc45)cc3)CC2)nn1 |  | 
0.034 µM | 0.0584 µM | O=C(O)c1cc(-c2ccc(/C3=C/CCNCCC3)cc2)c2ccc(-c3ccc(C(F)(F)F)cc3)cc2c1 | 2.9 | 

Reference: ChEMBL document CHEMBL5331128, “Alicyclic Ring Size Variation of 4-Phenyl-2-naphthoic Acid Derivatives as P2Y14 Receptor Antagonists” (J Med Chem, 2023)
